Experimental data collected from several papers.
Target: Aurora kinase A (AURKA, Homo sapiens, UniProt O14965)
Residues used in one study (O14965 1-403): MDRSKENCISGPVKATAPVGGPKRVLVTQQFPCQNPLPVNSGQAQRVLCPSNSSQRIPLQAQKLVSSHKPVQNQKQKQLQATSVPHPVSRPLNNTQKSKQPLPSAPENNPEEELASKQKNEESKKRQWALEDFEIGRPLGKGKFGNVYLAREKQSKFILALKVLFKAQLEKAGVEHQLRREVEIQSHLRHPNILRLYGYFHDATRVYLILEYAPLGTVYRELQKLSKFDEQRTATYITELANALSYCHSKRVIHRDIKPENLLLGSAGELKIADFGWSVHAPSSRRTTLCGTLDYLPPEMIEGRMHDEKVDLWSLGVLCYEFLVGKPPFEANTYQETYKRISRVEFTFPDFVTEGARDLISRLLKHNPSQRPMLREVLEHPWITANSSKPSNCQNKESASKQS

| SMILES | observed | mode | technique | cells | tested at | endpoint | value |
| --- | --- | --- | --- | --- | --- | --- | --- |
| CC(C)(O)c1cncc(-c2nc3ccc(F)cc3n2C2CC2)c1 | cell-free assay | – | competition with immobilised ligand | – | 1 µM | remaining binding | 94% |
| CCN(CC)CCNC(=O)c1c(C)[nH]c(/C=C2\C(=O)Nc3ccc(F)cc32)c1C | enzyme activity | inhibitor | – | – | 0.1 µM | remaining activity | 83% |
| CN1CC(Oc2cnc(C#N)cc2-c2ccn3nc(NC(=O)C4CC4)cc3c2)C1 | enzyme activity | inhibitor | – | – | 1 µM | inhibition | 6% |
| N#CC1(c2ccccn2)CCN(Cc2cc(C(=O)N3CCCC3)c(=O)n3ccccc23)CC1 | cell-free assay | – | competition with immobilised ligand | – | 1 µM | remaining binding | 90% |
| CC(C)(C)c1nc2c(s1)c1nc(N)ncc1c1ccc(NS(=O)(=O)c3c(F)cccc3F)c(F)c12 | enzyme activity | inhibitor | radiometric | – | 1 µM | remaining activity | 103% |
| CCN(CC)CCNC(=O)c1c(C)[nH]c(/C=C2\C(=O)Nc3ccc(F)cc32)c1C | enzyme activity | inhibitor | – | – | 10 µM | inhibition | 84% |
| CC/C(=N\NC(=O)NCc1cccc(O)c1)c1ccc(O)c(C)c1O | enzyme activity | inhibitor | – | – | 0.1 µM | inhibition | 5.9% |
| CCCOc1ccc(OC)c(F)c1C(=O)c1ccc(C(=O)N[C@@H]2CNC[C@H]2NC(=O)c2ccc3[nH]ncc3c2)cc1 | enzyme activity | inhibitor | – | – | 10 µM | remaining activity | 33% |
| Cc1ccc(C(=O)NCc2ccsc2)cc1C#Cc1cn(C(C)C)c2ncnc(N)c12 | enzyme activity | inhibitor | – | – | 1 µM | activity vs control | 50% |
| Cc1ccc(NC(=O)c2ccc(C)c(C(F)(F)F)c2)cc1C#Cc1nn(C2CCC(O)CC2)c2ncnc(N)c12 (centres unmarked) | cell-free assay | – | – | – | 10 µM | remaining signal | 64% |
| N#CCCc1ccc2c(c1)-c1[nH]c3ccc([N+](=O)[O-])cc3c1CC(=O)N2 | cell-free assay | – | – | – | 0.5 µM | remaining signal | 78.7% |
| CC(C)(O)[C@H]1CC[C@H](Nc2ccc3ncc(-c4cccc(C(F)(F)F)c4)n3n2)CC1 | enzyme activity | inhibitor | – | – | 1 µM | remaining activity | 96.1% |
| COc1cc(Nc2cnc(C#N)c(O[C@H](C)CN(C)C)n2)ncc1-c1cnn(C)c1 | enzyme activity | inhibitor | radiometric | – | 10 µM | remaining activity | 48% |
| CNC(=O)c1cc(Oc2ccc(NC(=O)Nc3ccc(Cl)c(C(F)(F)F)c3)cc2)ccn1 | enzyme activity | inhibitor | – | – | 10 µM | inhibition | 86% |
| CC1=C(C#N)C(c2ccc3c(c2)c(NC(=O)c2ccccc2C)nn3C)C(C#N)=C(C)N1 | cell-free assay | – | competition with immobilised ligand | – | 1 µM | remaining binding | 61% |
| CNc1cc(Oc2cc(C(=O)Nc3cc(N4CCN(C)CC4)cc(C(F)(F)F)c3)ccc2C)ncn1 | target engagement in cells | inhibitor | chemoproteomics | Huh-7 | 1 µM | inhibition | -45.4% |

| SMILES | observed | mode | technique | cells | tested at | endpoint | value |
| --- | --- | --- | --- | --- | --- | --- | --- |
| COc1cc2nccc(Oc3ccc(NC(=O)c4c5n(n(-c6ccc(F)cc6)c4=O)CCCC5)cc3)c2cc1OC | enzyme activity | inhibitor | – | – | 0.1 µM | inhibition | -3% |
| Cc1cnc(NC2CCOCC2)nc1-n1cnc(C(=O)NC(CN)c2cc(F)cc(Cl)c2)c1 (centres unmarked) | enzyme activity | inhibitor | radiometric | – | 1 µM | remaining activity | 48% |
| Cc1sc(C(=O)NC2COC2)cc1-n1cc(NC(=O)Nc2c(F)cccc2Cl)cn1 | enzyme activity | inhibitor | – | – | 10 µM | remaining activity | 88.4% |
| O=C(Nc1cnc(Oc2ccc(F)cc2)nc1)N1CCc2ncccc2[C@@H]1c1ccc(F)cc1 | cell-free assay | – | competition with immobilised ligand | – | 1 µM | remaining binding | 100% |
| Nc1ncnc2occ(-c3ccc(NC(=O)Nc4cc(C(F)(F)F)ccc4F)cc3)c12 | enzyme activity | inhibitor | – | – | 20 µM | remaining activity | 0.1% |
| Cn1c(=O)n(-c2ccc(C(C)(C)C#N)cc2)c2c3cc(-c4cnc5ccccc5c4)ccc3ncc21 | enzyme activity | inhibitor | – | – | 10 µM | remaining activity | 104% |
| CS(=O)(=O)c1cc(C2(NC(=O)c3cncc4c3cnn4-c3ccc(F)cc3)CC2)ccn1 | cell-free assay | – | competition with immobilised ligand | – | 1 µM | remaining binding | 89% |
| COc1cc2ncnc(Nc3ccc(Oc4ccccc4)cc3C)c2cc1OC | enzyme activity | inhibitor | – | – | 1 µM | inhibition | 8% |
| O=C(CSc1nc2nccnc2c(=O)n1CCc1ccccc1)Nc1nccs1 | enzyme activity | inhibitor | – | – | 10 µM | inhibition | 1% |
| Cc1c[nH]c2nccc(Oc3c(F)cc(Nc4cc(Cl)nc(N)n4)cc3F)c12 | cell-free assay | – | competition with immobilised ligand | – | 0.1 µM | remaining binding | 94% |
| Cc1[nH]c(/C=C2\C(=O)Nc3ccc(F)cc32)c(C)c1C(=O)N[C@H]1CCN(C(=O)N(C)C)C1 | enzyme activity | inhibitor | – | – | 1 µM | remaining activity | 35% |
| CS(=O)(=O)N1CCCC(NC(=O)[C@H](CCC2CCCCC2)NC(=O)c2ccc(CNC(=O)c3cnc4ccccn34)cc2)C1 (some centres unmarked) | cell-free assay | – | competition with immobilised ligand | – | 0.1 µM | remaining binding | 100% |
| O=C(Nc1cnn(-c2csc(C(=O)NC3COC3)c2)c1)Nc1c(F)cccc1Cl | enzyme activity | inhibitor | – | – | 5 µM | remaining activity | 83.1% |
| O=C1NC(=O)c2cc(Nc3ccc(F)cc3)c(Nc3ccc(F)cc3)cc21 | cell-free assay | – | – | – | 0.5 µM | remaining signal | 92.7% |
| Cc1ccc(Nc2nccc(N(C)c3ccc4c(C)n(C)nc4c3)n2)cc1S(N)(=O)=O | enzyme activity | inhibitor | – | – | 10 µM | inhibition | 99% |
| COc1cc(-c2cn(C3CCc4c(F)cccc4N(CC(F)(F)F)C3=O)nn2)ccc1-n1cnc(C)c1 (centres unmarked) | cell-free assay | – | competition with immobilised ligand | – | 1 µM | remaining binding | 100% |
